Bioassay records deposited in PubChem by several laboratories.
MC4R antag cAMP: human MC4R antagonism in cAMP assay | AID 540295 | MC4R-expressing cells, MTII-stimulated cAMP, LANCE TR-FRET | P32245 | 0.48% of 360,000 active | inhibition, % at 6.5 µM;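 active = inhibition above its plate's cutoff, the mean of tested wells on that plate plus 3 SD, cut at about 29% in these data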;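 note: 0% = Melanotan II alone and 100% = Melanotan II plus saturating MCL0020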
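Assay system: U2OS cells stably expressing human melanocortin 4 receptor (MC4R) / Dosing: 6.5 µM / Timing: compound 30 min, challenge 1 h, detection 1 h / Measured by: Eu-cAMP/anti-cAMP TR-FRET, emission 671 nm / Replicates: singlicate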
m5-HT2A agonist: activates the mouse 5-HT2A serotonin receptor; AID 624169; activation, % at 7.6 µM; 0.66% of 360,000 active; P35363; CHO-K1 mHTR2A beta-arrestin complementation, luminescence; percent of 30 µM serotonin response;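 active = activation above a run cutoff, the mean activation of all tested compounds plus 3 SD, cut at about 14% in these data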;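 note: 0% = plate median of compound wells and 100% = 30 µM serotonin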
ANO1 block: inhibitors of mouse TMEM16A calcium-activated chloride channel. Q8BHY3. HEK293 TMEM16A/YFP iodide influx fluorescence, ionomycin. normalized B-score (activity score, 25-100; higher = stronger inhibition) at 10 µM. 1.2% of 310,000 active;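 active = ratio plate-corrected score three or more library SD toward inhibition, starting fluorescence score within five deviations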;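 note: score derived from kinetic fluorescence span divided by baseline fluorescence per well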
Target sequence (Q8BHY3 whole entry, looked up): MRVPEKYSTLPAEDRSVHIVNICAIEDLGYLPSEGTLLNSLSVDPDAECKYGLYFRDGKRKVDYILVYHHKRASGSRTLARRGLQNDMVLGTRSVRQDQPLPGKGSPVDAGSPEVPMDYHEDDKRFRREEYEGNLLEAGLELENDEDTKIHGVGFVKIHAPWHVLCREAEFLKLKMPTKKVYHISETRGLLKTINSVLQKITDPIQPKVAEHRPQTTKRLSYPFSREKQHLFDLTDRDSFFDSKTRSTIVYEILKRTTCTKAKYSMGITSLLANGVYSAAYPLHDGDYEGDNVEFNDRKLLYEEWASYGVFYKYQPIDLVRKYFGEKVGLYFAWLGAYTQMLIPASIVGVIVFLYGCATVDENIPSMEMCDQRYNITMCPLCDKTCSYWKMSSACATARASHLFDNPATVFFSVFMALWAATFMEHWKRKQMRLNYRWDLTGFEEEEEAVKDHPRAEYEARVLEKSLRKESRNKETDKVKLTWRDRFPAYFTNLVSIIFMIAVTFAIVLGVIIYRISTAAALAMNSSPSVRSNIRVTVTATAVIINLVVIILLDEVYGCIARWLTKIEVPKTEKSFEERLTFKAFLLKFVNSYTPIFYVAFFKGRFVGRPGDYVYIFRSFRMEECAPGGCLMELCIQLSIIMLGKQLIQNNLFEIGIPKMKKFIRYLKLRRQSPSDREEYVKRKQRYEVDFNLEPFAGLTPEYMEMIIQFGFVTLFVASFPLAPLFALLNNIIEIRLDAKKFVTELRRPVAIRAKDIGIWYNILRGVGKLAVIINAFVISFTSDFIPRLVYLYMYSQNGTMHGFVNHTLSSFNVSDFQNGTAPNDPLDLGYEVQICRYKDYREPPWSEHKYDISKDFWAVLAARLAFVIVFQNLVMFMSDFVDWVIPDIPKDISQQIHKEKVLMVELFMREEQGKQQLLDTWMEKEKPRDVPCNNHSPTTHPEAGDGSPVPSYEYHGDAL
TMEM16A act: mouse TMEM16A channel activation, primary screen. B-score at 10 µM. HEK293 TMEM16A/YFP-H148Q/I152L, iodide quench fluorescence; hits give low values. Q8BHY3. 0.3% of 340,000 active;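 active = fluorescence-ratio B-score plate-corrected deviation score at least 3 library SD below zero, with starting fluorescence score within 5 deviations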;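 note: channel opened by trigger with iodide after compound preincubation; score built on the fluorescence ratio of max minus min over baseline; more negative score means more quench and so TMEM16A activation or potentiation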
MIN6 prolif-1: induces beta-cell replication in MIN6 cells; MIN6 cells proliferation, ATPlite luminescence, 48 h; cells starved in 0.2% serum; 100% = growth in 10% serum; proliferation, % at 10 µM; 0.29% of 330,000 active; AID 2380;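 active = compounds whose signal lies at least 3.5 SD above the mean of all wells on their plate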;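 note: 0% = DMSO-treated cells in low-serum medium and 100% = 10% serum control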
MC4R ag barr: activates human MC4R beta-arrestin recruitment; P32245; U2OS MC4R beta-arrestin complementation, luminescence; percent of melanotan II response, DMSO zero; activation, % at 8.9 µM; 0.98% of 360,000 active;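 active = activation above a per-plate cutoff, the mean activation of sample wells on that plate plus 3 SD, cut at about 8% in these data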
MIN6 prolif-2: MIN6 beta-cell replication induction, confirmed; shares compounds with MIN6 prolif-1; MIN6 beta-cell proliferation, ATPlite luminescence, 48 h; cells kept in 0.2% serum; scaled between 0.2% and 10% serum; proliferation increase, % at 50 µM; 920 tested, under 10 active; AID 463095;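 active = proliferation increase above 40% at any of the four tested concentrations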
* marks the source's active call; other numbers are inactive results; i = inactive; x = no result shown. Most compounds without a hit are left out; they make up all but 3.4% or so of the library.

SMILES | MC4R antag cAMP | m5-HT2A agonist | ANO1 block | TMEM16A act | MIN6 prolif-1 | MC4R ag barr | MIN6 prolif-2
CC(C)c1nc2n[nH]c(N)c2c2c1CCCC2 | -7.9 | 10.4 | i | i | 6.1* | 1.6 | 7.0
O=C(Nc1cccc2cccnc12)c1ccc(Cl)cc1 | 3.7 | 0.6 | i | i | 5.9* | 0.0 | -5.1
CCCCC1CC2=C(C(=O)OC(C)(C)O2)C(c2ccc(F)cc2)O1 (stereo unspecified) | x | -1.3 | x | x | x | x | x
CN1CCN(c2oc(Cc3cccc4ccccc34)nc2C#N)CC1 | 7.2 | -9.6 | i | i | -3.5 | 1.0 | x
Cc1ccccc1-c1nc(-c2ccc(Br)o2)no1 | 14.7 | 2.3 | i | i | -0.3 | 1.9 | x
Cc1ccc(CNC(=O)C2CCCN(C(=O)Nc3ccc(F)cc3)C2)cc1 (stereo unspecified) | -0.6 | 5.5 | i | i | 10.5* | -0.4 | -0.1
COc1ccccc1CCC(=O)Nc1ccc(S(=O)(=O)Nc2nccs2)cc1 | 6.2 | 3.7 | i | i | 13.0* | -1.7 | 1.2
COc1ccc(CCN(C)C(=O)c2cc(-c3ccccc3)nc3ccc(C)cc23)cc1OC | -6.1 | 5.7 | i | i | 11.0* | -1.0 | -6.0
O=C(Nc1cccnc1)c1cc(-c2cccnc2)nc2ccc(Br)cc12 | 16.4 | 0.6 | i | i | 0.4 | 1.8 | x
Cc1ccc(C(=O)NNS(=O)(=O)c2ccc(F)cc2)cc1 | 16.2 | 0.8 | i | i | 0.9 | -2.2 | x
CC(=O)N(c1ccccc1)C(C(=O)c1ccccc1)c1ccccc1 (stereo unspecified) | 13.8 | -3.7 | x | i | x | -1.9 | x
O=C(O)c1ccccc1SC1CC(=O)N(C2CCCCC2)C1=O (stereo unspecified) | 16.3 | 4.0 | i | i | 9.9* | 0.0 | -6.4
CC(=O)Nc1cc(-c2cccc(NS(C)(=O)=O)c2)cn2c(-c3cccc(C(C)=O)c3)cnc12 | 17.2 | 6.7 | x | x | x | 1.8 | x
ON=C(CCc1ccccc1)CCc1ccccc1 | 3.9 | -6.2 | x | i | x | 5.3 | x
Cc1cc(C)n(CC(=O)NCc2ccccc2)c(=O)c1C#N | 3.7 | 3.8 | i | i | 6.0* | -0.9 | -0.4
Cn1c2ccccc2n2c(=O)c(Cl)c(-c3ccccc3)c(C#N)c12 | -5.2 | -1.4 | i | i | 7.9* | -2.4 | -4.5
O/N=C/c1cn(-c2ccccc2)nc1-c1ccc2c(c1)OCCO2 | -13.0 | -4.8 | i | i | 7.1* | 2.6 | -5.0
O=c1ccn(-c2cccc(C(F)(F)F)c2)nc1-c1ccn(-c2ccccc2F)n1 | -3.6 | -1.8 | i | i | 9.4* | 0.3 | -5.9
COc1ccc(NC(=O)CN2C(=O)S/C(=C/c3cccn3-c3ccc(C(=O)O)cc3)C2=O)cc1 | -0.6 | -0.7 | i | i | -1.4 | -3.5 | x
CCOC(=O)c1ccccc1NS(=O)(=O)c1ccc(C)cc1 | 0.3 | -7.4 | i | i | 0.7 | -1.6 | x
COc1ccc(C(C)=O)cc1CN1C(=O)C(C)ON=C1c1cccc(C(F)(F)F)c1 (stereo unspecified) | 7.6 | 9.1 | x | x | x | 1.8 | x
C=CCn1c(=O)c2ccc(C(=O)NCc3ccccc3)cc2n(Cc2ccc(Cl)cc2)c1=O | 15.5 | 5.8 | i | i | 0.0 | 0.5 | x
Cc1cccc(NC(=O)C2CCN(C(=O)[C@@H]3Cc4ccccc4CN3)CC2)c1 | -2.0 | 0.3 | i | i | 5.2* | -1.5 | -4.5
CCC(C)NC(=O)CCSc1ccc(C)cc1 (stereo unspecified) | -5.5 | -0.6 | i | i | 0.0* | -2.2 | 0.7
O=C(NCc1ccccn1)c1ccc(Cl)c(S(=O)(=O)N2CCOCC2)c1 | 6.9 | -1.4 | i | i | 2.0 | -2.5 | x
SMILES | MC4R antag cAMP | m5-HT2A agonist | ANO1 block | TMEM16A act | MIN6 prolif-1 | MC4R ag barr | MIN6 prolif-2
CCOC(=O)c1c(C)[nH]c(C)c1C(=O)CSc1nnnn1-c1ccccc1 | 5.0 | -0.6 | i | i | 5.5* | 1.0 | 3.2
Cc1ccc(-n2c(C)c([N+](=O)[O-])c3ccc(O)cc32)cc1 | x | x | i | x | 7.7* | x | -5.9
COc1ccc(C2=NN(C(=O)c3cccs3)C(c3ccccc3OC)C2)cc1OC (stereo unspecified) | -6.0 | 5.5 | i | i | -3.0 | -0.1 | x
O=C(COc1ccc(-n2cnnn2)cc1)Nc1ccc(F)c(Cl)c1 | 0.1 | -6.6 | x | i | -5.8 | -2.0 | x
CCOc1ccccc1C1NC(=O)c2ccccc2N1 (stereo unspecified) | -16.7 | 1.6 | x | i | x | -2.1 | x
CCc1ccccc1N(C(=O)c1ccco1)C(C(=O)NC1CCCC1)c1cccnc1 (stereo unspecified) | -3.6 | 4.5 | i | i | -5.6 | -0.9 | x
CCSc1nnc(NC(=O)c2c(-c3ccccc3Cl)noc2C)s1 | 0.3 | -1.2 | i | i | 0.0 | -2.3 | x
Cc1cc(=O)n2[nH]c(SCc3ccccc3)nc2n1 | -2.4 | 1.3 | i | i | 8.3* | -0.7 | -1.1
COc1ccc(OC)c(C(C(=O)NC2CCCCC2)N(C(=O)c2snc(C(N)=O)c2N)c2ccccc2OC)c1 (stereo unspecified) | -5.8 | 8.5 | i | i | 7.2 | -0.6 | x
CS(=O)(=O)N1CCC(C(=O)Nc2ccc(F)cc2F)CC1 | 7.9 | -1.0 | i | i | 5.7* | -0.1 | 0.7
C=CCn1c(SCC(=O)Nc2cc(C)on2)nc2sc3c(c2c1=O)CCCC3 | 3.0 | -1.0 | i | i | -0.3 | -2.5 | x
C=CCn1cc([N+](=O)[O-])nc1C | -5.6 | 6.5 | i | i | 7.8* | 2.9 | -2.6
CCOc1cc(/C=C\c2nc(O)c([N+](=O)[O-])c(=O)[nH]2)ccc1OC(C)CC (stereo unspecified) | -9.0 | 4.9 | i | i | 0.9 | -0.6 | x
O=C(NCc1ccc(F)cc1)C(c1ccco1)N(C(=O)c1csnn1)c1ccccc1 (stereo unspecified) | -0.8 | 6.7 | i | i | 10.8* | 0.0 | -3.8
O=C(O)CCCCCn1c(SCC(=O)c2ccc(O)c(O)c2)nc2ccsc2c1=O | 6.5 | 0.3 | i | i | -1.2 | -2.1 | x
CC(C)Cc1nc2n[nH]c(N)c2c2c1CCC2 | 17.4 | -1.3 | i | i | 0.0* | -2.1 | 1.7
O=C(NCCCn1ccnc1)/C(=C\c1cccs1)NC(=O)c1ccccc1 | 1.6 | 2.5 | i | i | 6.7* | -1.7 | 1.5
CCCCCC(=O)Nc1ccc(C(=O)CN2C(=O)NC3(CCCCCC3)C2=O)cc1 | 2.4 | 3.5 | i | i | -6.5 | -1.0 | x
CC(C)=CCc1c(O)c(CC=C(C)C)c2c(c1O)-c1cc(O)c(O)cc1CC2 | x | x | i | x | -6.0 | x | x
CC(=O)Nc1n[nH]c(S(=O)(=O)Cc2ccc(Cl)cc2Cl)n1 | 3.1 | -4.7 | i | i | 8.0* | -0.7 | 1.3
